MrgX1 PAM – positive allosteric modulators of MrgX1, primary screen, HEK293 cells, Fluo-4 calcium flux. B-score at 10 µM. 310,000 compounds, 0.63% hits. FDSS; stronger effect = higher value. AID 588675, 2011;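 active = plate-corrected calcium response at least 3 library SD above typical, normal starting fluorescence, not activating the receptor alone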;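 also: compound read alongside a low EC10 to EC30 dose of BAM8-22 agonist; peak minus trough fluorescence over baseline measured at the second addition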
Target sequence (Q96LB2 whole entry, looked up): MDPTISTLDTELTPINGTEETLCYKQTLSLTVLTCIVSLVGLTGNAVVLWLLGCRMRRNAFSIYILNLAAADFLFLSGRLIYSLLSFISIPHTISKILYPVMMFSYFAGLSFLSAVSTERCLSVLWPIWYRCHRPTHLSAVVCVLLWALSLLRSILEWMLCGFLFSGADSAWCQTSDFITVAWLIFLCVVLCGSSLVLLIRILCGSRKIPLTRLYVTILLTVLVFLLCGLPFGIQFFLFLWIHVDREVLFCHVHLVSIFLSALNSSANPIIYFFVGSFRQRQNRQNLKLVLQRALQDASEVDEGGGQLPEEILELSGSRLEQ
RGS4 block – RGS4 inhibitors, primary screen, cell-based, HEK293 M3R inducible RGS4, calcium flux. Regulator of G-protein signaling 4 (Homo sapiens), P49798. Fluo-4 calcium flux; stronger effect = higher value; triggered by carbachol at its EC20. B-score at 10 µM. 310,000 compounds, 0.45% hits;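 active = B-score, a plate-corrected calcium signal, over three deviations above library mean, with baseline fluorescence within five deviations of library mean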;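 also: RGS4 expression induced by doxycycline in cells with stable M3 receptor; B-score is computed from the integrated fluorescence ratio over baseline after carbachol; higher B-score means a larger calcium signal and so more RGS4 inhibition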
Target sequence (P49798 whole entry, looked up): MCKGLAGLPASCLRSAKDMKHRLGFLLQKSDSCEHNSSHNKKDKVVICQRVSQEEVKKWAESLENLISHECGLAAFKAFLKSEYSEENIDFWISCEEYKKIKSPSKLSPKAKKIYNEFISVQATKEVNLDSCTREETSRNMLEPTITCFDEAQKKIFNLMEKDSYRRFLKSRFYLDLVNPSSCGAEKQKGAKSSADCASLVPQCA
RGS4 pot – RGS4 potentiators or activators, primary screen, cell-based, HEK293 M3R inducible RGS4, calcium flux. B-score at 10 µM. 310,000 compounds, 0.92% hits. carbachol calcium flux Fluo4; stronger effect = lower value;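 active = B-score of the integrated calcium signal more than 4 SD below the library mean, with starting fluorescence not abnormally high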;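 also: negative B-score means reduced calcium response which marks RGS4 activation or potentiation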
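System – HEK293 FlpIn-TREx cells, stable M3R, doxycycline-inducible RGS4 · Reagent – ECmax carbachol challenge · Times – compound preincubation 20 min at room temperature before agonist · Technique – Fluo4 fluorescence kinetic imaging of calcium · Measure – B score of integrated Fluo4 ratio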
MrgX1 ag – agonists of human MrgX1 receptor, primary screen, HEK293 cells, Fluo-4 calcium flux; 310,000 compounds, 0.44% hits; Fluo-4 calcium fluorescence, agonist mode; stronger effect = higher value; Mas-related G-protein coupled receptor member X1 (Homo sapiens), Q96LB2; B-score at 10 µM;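 active = calcium response B-score plate-corrected fluorescence ratio at least 3 library SD, with starting fluorescence B-score inside 5 SD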
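Test system: HEK293 cells stably expressing human MrgX1 receptor; Input: fifteen thousand cells per well; Dosing: compound delivered in addition one of three; Schedule: overnight seeding, then 1 h dark dye loading; Technique: Fluo-4 NW calcium fluorescence; Measure: B-scored fluorescence response ratio; Controls: positive and negative controls per plate.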
MrgX1 antagonist – antagonists of human MrgX1 receptor, primary screen, HEK293 cells, Fluo-4 calcium flux. Mas-related G-protein coupled receptor member X1 (Homo sapiens), Q96LB2. BAM8-22 antagonism; stronger effect = lower value. B-score at 10 µM. 310,000 compounds, 1.3% hits. AID 588676, 2011;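 active = calcium-response B-score plate-corrected more than 3 library SD below zero, starting fluorescence within 5 deviations, no agonist response on first addition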;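 also: peak minus trough fluorescence over baseline after final BAM8-22 challenge near maximal dose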
MrgX1 PAM conf – MrgX1 positive allosteric modulators, duplicate retest, confirmation, HEK293 cells, Fluo-4 calcium flux | shares compounds with MrgX1 PAM | Fluo-4 calcium fluorescence, FDSS | activation (ratio percentage), % at 10 µM | 1,200 compounds, 13% hits;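 active = ratio at least 3 SD above the weak peptide control, stable starting fluorescence, no direct agonism earlier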;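 also: compound followed by low BAM8-22 agonist challenge near EC20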
HEK293 Ca flux – nonspecific calcium signal in parental HEK293, confirmation, counter-screen for MrgX1 antagonist project, parental HEK293 cells, Fluo-4 calcium flux | shares compounds with MrgX1 antagonist | Fluo-4 calcium fluorescence, FDSS | fluorescence ratio F(max-min)/F0 at 10 µM | 4,000 compounds, 2% hits;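 active = duplicate-averaged calcium fluorescence ratio at least three times the standard deviation of buffer wells, a nonspecific response in parental cells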
HEK293 Ca counter – calcium response in parental HEK293 cells, primary screen, counter-screen for MrgX1 allosteric activator project, cell-based, Fluo-4 calcium flux, duplicate; shares compounds with MrgX1 antagonist; Fluo-4 fluorescence ratio; stronger effect = higher value; fluorescence ratio F(max-min)/F0 at 10 µM; 4,000 compounds, 0.4% hits;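 active = calcium fluorescence ratio, averaged over duplicates, at least 3 SD of the buffer-well ratio, meaning a nonspecific response in receptor-free cells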;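 also: untransfected parental HEK293 lacking MrgX1 used as counterscreen for MrgX1 allosteric activators; fluorescence change taken during the second addition on a kinetic imager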
HEK293 Ca cntr2 – calcium response in parental HEK293 cells, primary screen, counter-screen for MrgX1 agonist project, cell-based, Fluo-4 calcium flux, duplicate, agonist mode. shares compounds with MrgX1 antagonist. Fluo-4 calcium fluorescence (FDSS); stronger effect = higher value. fluorescence ratio F(max-min)/F0 at 10 µM. 4,000 compounds, 8.7% hits. AID 624115, 2012;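 active = calcium fluorescence ratio at least three times the spread of buffer wells, meaning a non-specific response in parental cells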
* marks the source's active call; other numbers are inactive results; i = inactive; . = no result shown. Hits are enriched below; roughly 3.5% of the tested compounds scored in any of these assays.

SMILES	MrgX1 PAM	RGS4 block	RGS4 pot	MrgX1 ag	MrgX1 antagonist	MrgX1 PAM conf	HEK293 Ca flux	HEK293 Ca counter	HEK293 Ca cntr2
Cc1ccc(N(CC(=O)N2CCc3ccccc3C2)S(C)(=O)=O)cc1	i	i	i	i	i	.	.	.	.
OCCn1c(-c2ccc(F)cc2)csc1=Nc1ccccc1	13.4*	i	i	i	i	i	i	i	i
CCOc1ccc(OCc2ccc(C(=O)N3CCCCC3)o2)cc1	i	i	i	i	i	.	.	.	.
COc1ccc(C(=O)C2CCCN(Cc3nc4ccccc4nc3C)C2)cc1OC (stereo not drawn)	i	i	i	i	i	.	.	.	.
CC1Sc2ccc(Cl)cc2-c2nc(N)ncc21 (stereo not drawn)	11.3*	i	i	i	i	i	i	i	i
c1ccc(-c2csc(-n3cnnn3)n2)cc1	i	i	i	i	i	.	.	.	.
Nc1sc(-c2ccccc2)c(Cc2ccccc2)c1C(=O)O	i	i	i	i	i	.	.	.	.
COc1ccc(S(=O)(=O)n2nc(OC(=O)c3ccccc3Br)cc2N)cc1	10.3*	i	i	i	i	32.1%*	i	i	i
COc1ccc(N2C(=O)C3CCCN3C2=O)cc1 (stereo not drawn)	10.4*	i	i	i	i	i	i	i	i
COCCN(C(=O)CCc1nnc(CCc2c[nH]c3ccccc23)o1)C(C)C	i	i	i	i	i	.	.	.	.
CC12CCC(C(=O)Nc3nc4ccccc4s3)(OC1=O)C2(C)C (stereo not drawn)	28.8*	i	i	i	i	2.1%*	i	i	i
CC(=O)Cc1nsc(NC(=O)c2ccc(-c3ccccc3Cl)o2)n1	25.7*	i	i	i	i	i	i	i	i
COc1cccc(-n2c(SCC(N)=O)nnc2-c2c[nH]c3ccccc23)c1	6.87*	i	i	i	i	i	i	i	i
Nc1nc2n(n1)C(c1cccc(Cl)c1)CC(c1ccc(F)cc1)N2 (stereo not drawn)	9.68*	i	i	i	i	i	i	i	i
O=c1cc(-c2ccccc2Cl)oc2ccc([N+](=O)[O-])c(O)c12	i	i	i	i	i	.	.	.	.
Cc1cccc2nc3ccccc3nc12	9.32*	i	i	i	i	i	i	i	i
COc1ccc(S(=O)(=O)c2c(O)c3ccc(C(=O)Nc4cccc(F)c4)cc3[nH]c2=O)cc1	17.5*	i	i	i	i	i	i	i	i
CN(C)CCC(O)(c1ccccc1)c1ccccc1	i	i	i	i	i	.	.	.	.
CCOc1cc(C(=O)N=c2sccn2C)cc(Br)c1OC	i	i	i	i	i	.	.	.	.
Cc1ccc(S(=O)(=O)CC(O)COc2ccc(C#N)cc2)cc1 (stereo not drawn)	i	i	i	i	i	.	.	.	.
